Data published in PubChem BioAssay AID504382 (The Scripps Research Institute Molecular Screening Center, 2011).
About 460 (18%) of roughly 2,500 compounds were called active. A selection follows. Values without a mark were called inactive.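 How the source made its calls: active means mean activation above a cutoff of low control average plus 3 SD from the earlier screen (cut at about 12% in these data); inactive means the rest.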

Assay: IANBD-channel fluorescence artefacts in buffer – biochemical, artefact control for cardiac RTF calcium sensitizer project, confirmation (AID 504382)
Settings: IANBD fluorescence interference counterscreen, EC20 Ca2+, at 7.2 µM, stronger effect = higher value, scaled: EC20 calcium 0, EC100 calcium 100
How it was run: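 timing = compound incubation 15 min at 25 °C before fluorescence reading | technique = fluorescence at 480 nm excitation, 540 nm emission | evaluation = interference relative to controls | replication = triplicate wells per compound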

Compound | fluorescence artifact activation
C=CCN1C(=O)c2ccccc2NC1c1cc(Br)cs1 (stereo not drawn) | 7.88%
O=C(O)c1cc(Cl)ccc1-c1ccc(/C=C/c2cc(C(F)(F)F)[nH]c(=O)n2)o1 | 21.8% (active)
CC(C)CCN1C(=O)c2cccc3c(N)ccc(c23)C1=O | 1.45%
O=C(O)C1CCCCC1C(=O)Nc1ccc(-c2ccccc2)cc1 (stereo not drawn) | 0.17%
O=C(Nc1ccccc1)c1ccc(NCCc2ccccc2)c([N+](=O)[O-])c1 | 0.33%
COc1ccccc1N1CCN(C(=O)CCC(=O)O)CC1 | 0.1%
Cc1c(C(=O)NCc2ccco2)cccc1[N+](=O)[O-] | 4.18%
CCOc1ccc(S(=O)(=O)n2ccnc2)c2ccccc12 | 2.67%
Cc1cc(C)nc(NS(=O)(=O)c2ccc(NC(=O)CSc3nc4ccccc4[nH]3)cc2)n1 | 0.03%
CC(C)Sc1nc2ccc(Br)cc2[nH]1 | 10.8%
Cc1c(N2C(=O)/C(=C\c3ccc(N(C)C)cc3)N(C)C2=S)c(=O)n(-c2ccccc2)n1C | 0.17%
O=C(Cc1ccccc1)Nc1cccc(-c2nc3ncccc3o2)c1 | 0.02%
Nc1c(C(=O)Nc2ccccc2F)sc2nc(Cc3ccccc3)cc(C(F)(F)F)c12 | 0.07%
COc1ccc(-c2nn(CCC(=O)O)cc2/C=C2\SC(N)=NC2=O)cc1 | 0%
CC(=O)N1CCc2c(sc(NC(=O)C3CCCN3S(=O)(=O)c3cccs3)c2C(N)=O)C1 (stereo not drawn) | 9.49%
C#CCSc1nc2[nH]ncc2c(=O)[nH]1 | 0.09%
NC(=O)CC(NC(=O)c1ccc(Br)cc1)c1ccc(N2CCN(c3ccc(F)cc3)CC2)c([N+](=O)[O-])c1 (stereo not drawn) | 13.7% (active)
CC(=O)C1=C(C)N(CC2CC2)C(=O)N[C@H]1c1ccc(Br)cc1 | 36.6% (active)
O=C(Cc1ccccc1)Nn1c(O)c(/C=C2\C=Nc3ccccc32)sc1=S | 29.4% (active)
COc1c(Cl)ccc(Cl)c1C(=O)NCc1ccco1 | 0.03%
Cc1ccc(-c2nc3ncccn3c2Nc2ccc3c(c2)OCCO3)o1 | 73.3% (active)
CCOC(=O)CCc1c(C)nc(-n2[nH]c(C)c(CCO)c2=O)[nH]c1=O | 0.03%
Cn1c(NC(=O)C[n+]2cc(-c3ccc(Cl)cc3)n3c2CCC3)cc(=O)n(C)c1=O | 1.86%
CCOc1cc2c(cc1/C=C/c1noc(C)c1[N+](=O)[O-])OC(C)C2 (stereo not drawn) | 145% (active)

Compound | fluorescence artifact activation
CCc1ccc(C(C)NC(=O)c2ncn[nH]2)cc1 (stereo not drawn) | 2.22%
O=C(CC1C(=O)N(c2ccc(Cl)cc2)C(=S)N1CCc1ccncc1)Nc1ccc(F)cc1 (stereo not drawn) | -0.02%
COC(=O)c1c(NC(=O)CN2CCN(c3cccc(Cl)c3)CC2)sc(C)c1C | 0.21%
CCCN1C(=O)/C(=C/c2ccc(N3CCCC3)c(C)c2)NC1=S | 0.06%
Cc1ccc(NC(=O)Nc2ccc(F)cc2)cc1Cl | 4.13%
CCN(CC)c1ccc(/C=c2/sc3nnc(-c4ccccc4C)n3c2=O)cc1 | 0.53%
N=c1c2c(ncn1Cc1ccco1)Oc1cc(O)ccc1C2c1ccccc1 (stereo not drawn) | 20% (active)
CCC(=O)Nc1ccc(NC(=S)NC(=O)c2oc3ccccc3c2C)cc1 | 0.25%
CCn1c(SCC(=O)NNC(=O)c2ccco2)nnc1-c1ccco1 | -0.04%
Cc1ccc[n+](-c2nc3ccccc3nc2[N-]S(=O)(=O)c2ccccc2)c1 | 17.5% (active)
COCCn1c(=NC(=O)/C=C/c2ccccc2)sc2cc(NC(C)=O)ccc21 | 3.82%
Cn1cccc1/C=C1/SC(=S)N(CC(=O)O)C1=O | 52.3% (active)
C/C(O)=c1/ccc2cccc3nc(C)nc1c23 | 13.3% (active)
C#CC[N+](C)(C)CCCCCCCCCC | 13.8% (active)
Brc1ccc(-c2cnnc(N3CCCC3)n2)cc1 | 66.5% (active)
Cc1ccc(NC(=O)c2cc(S(=O)(=O)N3CCCCC3)ccc2N2CCOCC2)cc1S(=O)(=O)N(C)C | 0.83%
CCC(=O)N1CCN(c2nc(C)nc3sc(C)c(C)c23)CC1 | 0.08%
COc1ccc2cc(C(=O)N/N=C/c3sc4ccccc4c3O)ccc2c1 | 93.2% (active)
C/C(=N\NC(=O)c1cc2c(s1)CCC(C)C2)c1ccc[nH]1 (stereo not drawn) | 0.04%
CC(=NNC(=O)c1ccncc1)c1ccc2ccccc2c1O | 0.08%
CCC(=O)N1CCC2(CC1)Oc1ccc(Cl)cc1C(=O)C21CC(c2cccnc2)=NO1 (stereo not drawn) | 5.01%
CCc1ccc2c(COC(=O)CNS(=O)(=O)c3ccc(NC(C)=O)cc3)cc(=O)oc2c1 | 2.6%
COCCn1c(SCC#N)nnc1-c1ccc([N+](=O)[O-])cc1 | -0.11%
CCN1/C(=C\c2ccc3cc(C)ccc3[n+]2CC)Sc2cc(C)c(C)cc21 | 0.1%

Compound | fluorescence artifact activation
O=[N+]([O-])c1ccc(N/N=C\c2ccccc2OCc2ccccc2)cc1 | 5.45%
CCC(c1nnnn1C1CCCCC1)N1CCN(C(=O)c2ccco2)CC1 (stereo not drawn) | 6.69%
Cc1ccc(S(=O)(=O)NC(C)(C)CN2CCC(Cc3ccccc3)CC2)cc1 | 3.9%
Cc1cc(C)nc(NC(=O)c2ccc(Cl)c(Cl)c2)n1 | 0.33%
N#Cc1c(NC(=O)/C=C/C(=O)O)sc2c1CCN(Cc1ccccc1)C2 | 0.08%
CCOC(=O)c1c(-c2ccccc2)csc1NC(=O)/C(C#N)=C\c1ccc(O)c(OC)c1 | 0.5%
CC(C)C12CN(C(=O)c3ccccc3[N+](=O)[O-])CC(C(C)C)(CN(C(=O)c3ccccc3[N+](=O)[O-])C1)C2=O | 0.02%
CCN(CC)c1ccc(/C=C2\C(=O)c3ccc(C(=O)O)cc3C2=O)cc1 | 8.82%
CN(/N=C/c1ccc(N(C)C)cc1)C1=NS(=O)(=O)c2ccccc21 | 6.25%
COc1cccc(C(=O)NC2CC3CCCC(C2)N3CC(=O)Nc2ccc(N(C)C)cc2)c1 (stereo not drawn) | 3.62%
Nc1c(S(=O)(=O)c2ccccc2)c2nc3ccccc3nc2n1/N=C/c1ccco1 | -0.02%
C=CCNc1oc(COc2ccc(C)cc2)nc1C#N | 3.74%
O=C(NCC1CC1)Nc1cccc(Cl)c1 | 0.16%
N#Cc1c(N)oc(-c2ccccc2)c1-c1ccccc1 | 4.93%
COC(=O)c1ccc2c(c1)NC1=C(C(=O)CC(C)(C)C1)C(c1ccncc1)N2 (stereo not drawn) | 0.26%
Cc1ccc(S(=O)(=O)NCCCCCC(=O)Nc2ccccc2C)cc1 | 8.11%
O=C(c1ccccc1)[C@@H]1[C@@H]2C(=O)N(c3ccc(F)cc3)C(=O)[C@@H]2C2CCCN21 (stereo partly drawn) | 1.82%
CCOC(=O)C1=C(COC(=O)c2ccc3ccccc3c2O)NC(=O)NC1C (stereo not drawn) | 0.49%
CN1CCc2c(sc(/N=C/c3ccco3)c2C(N)=O)C1 | 0.04%
CCOC(=O)c1c(C(C)(C)C)oc2ccc(OCC#N)cc12 | 0.48%
Cc1ccc(CSc2nnc(SCC(=O)N/N=C/c3ccccc3OCC(=O)O)s2)cc1 | 4.19%
NS(=O)(=O)c1ccc(-c2ccc(/C=C3\SC(=S)N(C4CCS(=O)(=O)C4)C3=O)o2)cc1 (stereo not drawn) | 3.08%
CC1(C)CC(=O)C(C=Nc2cc(C(=O)c3ccccc3)ccc2N)=C(O)C1 | 6.24%
CCN(CC)c1ccc2c(c1)OC(N)=C(C#N)C2c1cccnc1 (stereo not drawn) | 2.43%

Compound | fluorescence artifact activation
CCn1cc(/C=C/c2cc[n+](C)cc2)c2ccccc21 | 0.09%
COc1ccccc1NS(=O)(=O)c1cc(NC(=O)CCNC(C)=O)ccc1N1CCCCC1 | 0.74%
COc1ccccc1C(=O)Nc1ccc(OC(C)C(=O)N2CCOCC2)cc1 (stereo not drawn) | 822% (active)
COc1ccccc1N1CCN(c2ccc([N+](=O)[O-])cc2Cl)CC1 | 18.9% (active)
COc1ccc(OCCNC(=O)c2ccc(C)cc2)cc1 | 6.32%
COc1ccccc1N=Cc1c(C)c(C#N)c2[nH]c3ccccc3n2c1=O | -0.03%
Cc1cc(N/C=C\c2nnnn2-c2ccc(F)cc2)no1 | 233% (active)
CCOC(=O)/C(=C\C=C1/Sc2ccccc2N1CC)C(C)=O | 0.04%
CN1CC=C2C(C#N)=C(N)C(C#N)(C#N)C(c3ccsc3)C2C1 (stereo not drawn) | 0.22%
CC(=O)Nc1sc(/C(C#N)=C\c2cccc(Cl)c2)nc1-c1ccc(C)cc1 | 16.5% (active)
CCN1CC=C2C(C#N)=C(N)C(C#N)(C#N)[C@H](c3cccc(OC)c3OC)[C@H]2C1 | 0.43%
COc1ccc(S(=O)(=O)Nc2cc(C)on2)cc1 | 26.7% (active)
COc1ccc2cc(CN(CC3CCCO3)C(=S)NCc3ccco3)c(=O)[nH]c2c1 (stereo not drawn) | 0.1%
Cn1nc(-c2ccccc2)c(C(=O)Nc2ccc(C(F)(F)F)cc2)c1Cl | 5.74%
O=C(Nc1ccccc1N1CCOCC1)C1CCN(S(=O)(=O)c2ccccc2F)CC1 | -0.05%
COc1ccc2c(Cl)c(C(=O)N/N=C3\CCCC(=O)C3)sc2c1 | 16.2% (active)
CCOC(=O)C1C(=O)NC(SCC(N)=O)=C(C#N)C1c1ccccc1OCC (stereo not drawn) | 0.28%
O=C(CCN1C(=O)/C(=C/c2ccccc2)SC1=S)NNC(=O)c1cccnc1 | 0.24%
CC(Oc1ccc(S(=O)(=O)N2CCCC2)cc1[N+](=O)[O-])C(=O)N(C)c1ccccc1 (stereo not drawn) | 0.2%
COc1ccc(/C=C/C(=O)NC(=S)Nc2ccc(C(=O)O)cc2)cc1 | 6.95%
CCc1ccccc1NC(=S)NCc1cccn1C | -0.01%
